Data on 31 molecules can be found in ChEMBL document CHEMBL2057155, “Synthesis of betulinic acid derivatives as entry inhibitors against HIV-1 and bevirimat-resistant HIV-1 variants” (Bioorg Med Chem Lett, 2012).

What is called EC50 is the concentration giving half of the maximal effect.

The nature of data set [1]: Cytotoxicity against human TZM-bl assessed as cell viability at 4 uM after 2 days. The format is cell-based. As to conditions: 48 h. The method, boiled down:
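Toxicity to TZM-bl cells was checked within the single-cycle infection assay at 4 μM.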

Data set [2] concerns Human immunodeficiency virus 1. Kind of data set: Antiviral activity against HIV1 NL4-3 infected in human TZM-bl cells assessed as reduction in luciferase gene expression by luminescence assay. It counts as functional, organism-based. To be noted: Human immunodeficiency virus 1, NL4-3, TZM-bl. The method, boiled down: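 Single-cycle HIV-1 NL4-3 infection of TZM-bl cells; HIV-1 tat-driven luciferase expression after viral entry read as the measure of inhibition. […] control is NL4-3 infection without compound. Values are the mean of two or more independent experiments with standard deviation.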

Take `C=C(C)[C@@H]1CC[C@]2(C(=O)NCCCCCCCCC(=O)N[C@@H](CCC(N)=O)C(=O)OC(C)(C)C)CC[C@]3(C)[C@H](CC[C@@H]4[C@@]5(C)CC[C@H](O)C(C)(C)[C@@H]5CC[C@]43C)[C@@H]12`: the Activity entry in data set [1] is on record as “Non-toxic”. The concentration for a half-maximal effect (EC50) in data set [2] worked out at 140 nM.
On to `C=C(C)[C@@H]1CC[C@]2(C(=O)NCCCCCCCCC(=O)N[C@@H](CC(N)=O)C(=O)OC)CC[C@]3(C)[C@H](CC[C@@H]4[C@@]5(C)CC[C@H](O)C(C)(C)[C@@H]5CC[C@]43C)[C@@H]12`, for which, in data set [1], the Activity result is “Non-toxic”. In addition, the 50% effective concentration (EC50) in data set [2] was 110 nM.
For `C=C(C)[C@@H]1CC[C@]2(C(=O)NCCCCCCCCC(=O)N[C@@H](CCC(=O)OC)C(=O)OC)CC[C@]3(C)[C@H](CC[C@@H]4[C@@]5(C)CC[C@H](O)C(C)(C)[C@@H]5CC[C@]43C)[C@@H]12`, the Activity result in data set [1] is “Non-toxic”. In data set [2], the EC50 came out at 60 nM.
As to `C=C(C)[C@@H]1CC[C@]2(C(=O)NCCCCCCCCC(=O)N[C@@H](C)C(=O)OC)CC[C@]3(C)[C@H](CC[C@@H]4[C@@]5(C)CC[C@H](O)C(C)(C)[C@@H]5CC[C@]43C)[C@@H]12`, in data set [1], the Activity entry is recorded as “Non-toxic”. In addition, in data set [2], the EC50 was 70 nM.
On to `C=C(C)[C@@H]1CC[C@]2(C(=O)NCCCCCCCCC(=O)N[C@H](C(=O)OC)[C@@H](C)CC)CC[C@]3(C)[C@H](CC[C@@H]4[C@@]5(C)CC[C@H](O)C(C)(C)[C@@H]5CC[C@]43C)[C@@H]12`, for which the Activity entry in data set [1] is recorded as “Non-toxic”. Besides, in data set [2], the concentration for a half-maximal effect (EC50) came out at 140 nM.
As for `C=C(C)[C@@H]1CC[C@]2(C(=O)NCCCCCCCCC(=O)N[C@@H](CC(C)C)C(=O)OC)CC[C@]3(C)[C@H](CC[C@@H]4[C@@]5(C)CC[C@H](O)C(C)(C)[C@@H]5CC[C@]43C)[C@@H]12`, in data set [1], the Activity entry was “Non-toxic”. Moreover, in data set [2], the concentration for a half-maximal effect (EC50) was 160 nM.
Consider `C=C(C)[C@@H]1CC[C@]2(C(=O)NCCCCCCCCC(=O)N[C@@H](Cc3ccccc3)C(=O)OC)CC[C@]3(C)[C@H](CC[C@@H]4[C@@]5(C)CC[C@H](O)C(C)(C)[C@@H]5CC[C@]43C)[C@@H]12`, for which, in data set [1], the Activity entry is “Non-toxic”. In addition, the EC50 in data set [2] is 720 nM.
Turning to `C=C(C)[C@@H]1CC[C@]2(C(=O)NCCCCCCCCC(=O)N3CCC[C@H]3C(=O)OC)CC[C@]3(C)[C@H](CC[C@@H]4[C@@]5(C)CC[C@H](O)C(C)(C)[C@@H]5CC[C@]43C)[C@@H]12`, the Activity result in data set [1] is on record as “Non-toxic”. Also, the 50% effective concentration (EC50) in data set [2] was 160 nM.
For `C=C(C)[C@@H]1CC[C@]2(C(=O)NCCCCCCCCC(=O)N[C@H](C(=O)OC)[C@@H](C)OC(C)(C)C)CC[C@]3(C)[C@H](CC[C@@H]4[C@@]5(C)CC[C@H](O)C(C)(C)[C@@H]5CC[C@]43C)[C@@H]12`, in data set [1], the Activity result is “Non-toxic”. Besides, the EC50 in data set [2] was 3490 nM.
Regarding `C=C(C)[C@@H]1CC[C@]2(C(=O)NCCCCCCCCCC(=O)N[C@@H](CCC(N)=O)C(=O)OC)CC[C@]3(C)[C@H](CC[C@@H]4[C@@]5(C)CC[C@H](O)C(C)(C)[C@@H]5CC[C@]43C)[C@@H]12`, the Activity result in data set [1] is reported as “Non-toxic”. Besides, the EC50 in data set [2] worked out at 60 nM.
In the same order, the values of `C=C(C)[C@@H]1CC[C@]2(C(=O)NCCCCCCCCCC(=O)N[C@@H](CC(N)=O)C(=O)OC)CC[C@]3(C)[C@H](CC[C@@H]4[C@@]5(C)CC[C@H](O)C(C)(C)[C@@H]5CC[C@]43C)[C@@H]12` are “Non-toxic” and 80 nM.
For `C=C(C)[C@@H]1CC[C@]2(C(=O)NCCCCCCCCC(=O)NCC#N)CC[C@]3(C)[C@H](CC[C@@H]4[C@@]5(C)CC[C@H](O)C(C)(C)[C@@H]5CC[C@]43C)[C@@H]12` the same measures were “Non-toxic” and 440 nM.
In the case of `C=C(C)[C@@H]1CC[C@]2(C(=O)NCCCCCCCCC(=O)NCCC#N)CC[C@]3(C)[C@H](CC[C@@H]4[C@@]5(C)CC[C@H](O)C(C)(C)[C@@H]5CC[C@]43C)[C@@H]12`, the Activity entry in data set [1] is listed as “Non-toxic”. In addition, in data set [2], the EC50 was determined as 340 nM.
In the same order, the values of `C=C(C)[C@@H]1CC[C@]2(C(=O)NCCCCCCCCC(=O)N(C)CC#N)CC[C@]3(C)[C@H](CC[C@@H]4[C@@]5(C)CC[C@H](O)C(C)(C)[C@@H]5CC[C@]43C)[C@@H]12` are “Non-toxic” and 810 nM.
As to `C=C(C)[C@@H]1CC[C@]2(C(=O)NCCCCC/C=C/C(=O)O)CC[C@]3(C)[C@H](CC[C@@H]4[C@@]5(C)CC[C@H](O)C(C)(C)[C@@H]5CC[C@]43C)[C@@H]12`, in data set [1], the Activity entry was “Non-toxic”. In addition, the half-maximal effective concentration (EC50) in data set [2] was more than 4000 nM.
For the molecule `C=C(C)[C@@H]1CC[C@]2(C(=O)NCCCCC/C=C(/F)C(=O)O)CC[C@]3(C)[C@H](CC[C@@H]4[C@@]5(C)CC[C@H](O)C(C)(C)[C@@H]5CC[C@]43C)[C@@H]12`, the Activity entry in data set [1] is given as “Non-toxic”. In addition, the concentration for a half-maximal effect (EC50) in data set [2] is more than 4000 nM.
In the same order, the values of `C=C(C)[C@@H]1CC[C@]2(C(=O)NCCCCC/C=C/C(=O)NCC(=O)O)CC[C@]3(C)[C@H](CC[C@@H]4[C@@]5(C)CC[C@H](O)C(C)(C)[C@@H]5CC[C@]43C)[C@@H]12` are “Non-toxic” and 150 nM.
In the same order, the values of `C=C(C)[C@@H]1CC[C@]2(C(=O)NCCCCC/C=C(/F)C(=O)NCC(=O)O)CC[C@]3(C)[C@H](CC[C@@H]4[C@@]5(C)CC[C@H](O)C(C)(C)[C@@H]5CC[C@]43C)[C@@H]12` are “Non-toxic” and 410 nM.
Regarding `C=C(C)[C@@H]1CC[C@]2(C(=O)NCCOCCOCC(=O)NCC(=O)O)CC[C@]3(C)[C@H](CC[C@@H]4[C@@]5(C)CC[C@H](O)C(C)(C)[C@@H]5CC[C@]43C)[C@@H]12`, the Activity entry in data set [1] was “Non-toxic”. Besides, in data set [2], the EC50 was more than 4000 nM.
In the same order, the values of `C=C(C)[C@@H]1CC[C@]2(C(=O)NCCOCCOCC(=O)N[C@@H](C)C(=O)O)CC[C@]3(C)[C@H](CC[C@@H]4[C@@]5(C)CC[C@H](O)C(C)(C)[C@@H]5CC[C@]43C)[C@@H]12` are “Non-toxic” and more than 4000 nM.
As for `C=C(C)[C@@H]1CC[C@]2(C(=O)NCCOCCOCCNC(C)=O)CC[C@]3(C)[C@H](CC[C@@H]4[C@@]5(C)CC[C@H](O)C(C)(C)[C@@H]5CC[C@]43C)[C@@H]12`, in data set [1], the Activity result is listed as “Non-toxic”. In data set [2], the EC50 is more than 4000 nM.
Regarding `C=C(C)[C@@H]1CC[C@]2(C(=O)NCCCCCCCNC(=O)[C@H](C)NC(=O)OC(C)(C)C)CC[C@]3(C)[C@H](CC[C@@H]4[C@@]5(C)CC[C@H](O)C(C)(C)[C@@H]5CC[C@]43C)[C@@H]12`, the Activity entry in data set [1] was “Non-toxic”. For the same molecule, in data set [2], the EC50 amounted to 110 nM.
`C=C(C)[C@@H]1CC[C@]2(C(=O)NCCCCCCCCNC(=O)[C@H](C)NC(=O)OC(C)(C)C)CC[C@]3(C)[C@H](CC[C@@H]4[C@@]5(C)CC[C@H](O)C(C)(C)[C@@H]5CC[C@]43C)[C@@H]12`: the Activity entry in data set [1] is “Non-toxic”. Moreover, in data set [2], the EC50 is 90 nM.
For `C=C(C)[C@@H]1CC[C@]2(C(=O)NCCCCCCCCNC(=O)[C@H](CCC(N)=O)NC(=O)OC(C)(C)C)CC[C@]3(C)[C@H](CC[C@@H]4[C@@]5(C)CC[C@H](O)C(C)(C)[C@@H]5CC[C@]43C)[C@@H]12` the same measures were “Non-toxic” and 60 nM.
In the same order, the values of `C=C(C)[C@@H]1CC[C@]2(C(=O)NCCCCCCCCNC(=O)[C@@H](NC(=O)OC(C)(C)C)C(C)C)CC[C@]3(C)[C@H](CC[C@@H]4[C@@]5(C)CC[C@H](O)C(C)(C)[C@@H]5CC[C@]43C)[C@@H]12` are “Non-toxic” and 2430 nM.
In the same order, the values of `C=C(C)[C@@H]1CC[C@]2(C(=O)NCCCCCCCCNC(=O)[C@@H]3CCCN3C(=O)OC(C)(C)C)CC[C@]3(C)[C@H](CC[C@@H]4[C@@]5(C)CC[C@H](O)C(C)(C)[C@@H]5CC[C@]43C)[C@@H]12` are “Non-toxic” and 160 nM.
On to `C=C(C)[C@@H]1CC[C@]2(C(=O)NCCCCCCCCCNC(=O)[C@H](CCC(N)=O)NC(=O)OC(C)(C)C)CC[C@]3(C)[C@H](CC[C@@H]4[C@@]5(C)CC[C@H](O)C(C)(C)[C@@H]5CC[C@]43C)[C@@H]12`, for which the Activity entry in data set [1] is recorded as “Non-toxic”. Moreover, the EC50 in data set [2] was 120 nM.
As to `C=C(C)[C@@H]1CC[C@]2(C(=O)NCCCCCCCCCNC(=O)[C@H](C)NC(=O)OC(C)(C)C)CC[C@]3(C)[C@H](CC[C@@H]4[C@@]5(C)CC[C@H](O)C(C)(C)[C@@H]5CC[C@]43C)[C@@H]12`, the Activity result in data set [1] is “Non-toxic”. In addition, the EC50 in data set [2] is more than 4000 nM.
Turning to `C=C(C)[C@@H]1CC[C@]2(C(=O)NCCCCCCCCNC(=O)C(CCC#N)NC(=O)OC(C)(C)C)CC[C@]3(C)[C@H](CC[C@@H]4[C@@]5(C)CC[C@H](O)C(C)(C)[C@@H]5CC[C@]43C)[C@@H]12` (some centres not stated), the Activity result in data set [1] is reported as “Non-toxic”. The EC50 in data set [2] came out at 80 nM.
In the same order, the values of `C=C(C)[C@@H]1CC[C@]2(C(=O)NCCCCCCC(=O)N[C@@H](CCC(N)=O)C(=O)OC)CC[C@]3(C)[C@H](CC[C@@H]4[C@@]5(C)CC[C@H](O)C(C)(C)[C@@H]5CC[C@]43C)[C@@H]12` are “Non-toxic” and more than 4000 nM.
Turning to `C=C(C)[C@@H]1CC[C@]2(C(=O)NCCCCCCCC(=O)N[C@@H](CCC(N)=O)C(=O)OC)CC[C@]3(C)[C@H](CC[C@@H]4[C@@]5(C)CC[C@H](O)C(C)(C)[C@@H]5CC[C@]43C)[C@@H]12`, the Activity entry in data set [1] is reported as “Non-toxic”. Further, the EC50 in data set [2] stood at 140 nM.
